# An excerpt weighted towards active compounds, which were near 3.9% of everything screened.
# CHO parental Ca = counter-screen for OX1R antagonists: effect in parental CHO cells; parental CHO-K1, ATP-induced calcium, Fluo-8 fluorescence; AID 463079; inhibition, % at 5.6 µM; 330,000 compounds, 0.63% hits;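 active = inhibition above that plate's mean sample inhibition plus 3 SD, cut at about 26% in these data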;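 also: 0% = ATP-challenged DMSO wells and 100% = DMSO wells without ATP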
#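 Assay system: parental CHO cells; Read-out basis: percent inhibition of ATP-evoked calcium rise, normalized to controls; Benchmarks: ATP and no-ATP DMSO wells; Compound dosing: single nominal dose of 5.6 µM per compound; Signal: Fluo-8 calcium dye fluorescence; Also added: ATP as calcium-mobilizing challenge; Repeats: singlicate.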
# TAAR1 antagonist = antagonists of human TAAR1; Q96RJ0; CHO RD-HGA16 TAAR1, Fluo-8 calcium fluorescence, antagonist; inhibition, % at 3 µM; 360,000 compounds, 1.5% hits; AID 624466;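 active = inhibition above a per-plate cutoff, the mean inhibition of test compounds on that plate plus 3 SD, cut at about 49% in these data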;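 also: 0% = DMSO plus EC80 beta-PEA response and 100% = DMSO alone without agonist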
# Target sequence (Q96RJ0 whole entry, looked up): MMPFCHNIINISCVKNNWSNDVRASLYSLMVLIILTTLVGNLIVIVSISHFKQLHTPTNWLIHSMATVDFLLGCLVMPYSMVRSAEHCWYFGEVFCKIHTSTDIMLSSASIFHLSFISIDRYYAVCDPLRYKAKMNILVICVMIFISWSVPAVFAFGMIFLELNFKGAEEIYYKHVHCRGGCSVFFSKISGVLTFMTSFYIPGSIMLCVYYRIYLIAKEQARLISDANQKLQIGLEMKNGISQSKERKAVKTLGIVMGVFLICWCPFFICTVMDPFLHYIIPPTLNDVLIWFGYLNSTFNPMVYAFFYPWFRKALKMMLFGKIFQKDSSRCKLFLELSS
#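 Test system – hTAAR1-expressing CHO RD-HGA16 cells, Gα16-coupled · Also added – β-PEA at EC80 concentration, post-compound challenge · Compound – 3 µM, single point · Incubation – dye loading 75 min at 37 °C, then 30 min room temperature · Measured by – Fluo-8 intracellular calcium dye fluorescence, real-time kinetic reads · Benchmarks – vehicle and agonist controls · Replicates – singlicate, one well per test compound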
# TAAR1 ag = agonists of human TAAR1. CHO RD-HGA16 TAAR1, Fluo-8 calcium fluorescence; vehicle wells 0%, saturating PEA agonist 100%. activation, % at 3 µM. 360,000 compounds, 0.99% hits. AID 624467;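 active = activation above the mean activation of all test compounds in the run plus 3 SD, cut at about 38% in these data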
#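 test system = CHO RD-HGA16 cells carrying human TAAR1 plus Gα16 | schedule = 17-24 h seeding, 75 min 37 °C dye, 30 min RT | compound dosing = 3 µM single concentration | control set = DMSO and PEA EC100 | replicates = n 1 | signal = Fluo-8 fluorescence, 5 s baseline then 140 s kinetic read | measure = percent activation vs PEA EC100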
# OX1R antag-1 = blocks the human orexin 1 receptor | O43613 | OX1R-expressing cells, FRET antagonist read-out | inhibition, % at 6.6 µM | 330,000 compounds, 1.8% hits | AID 485270; in the data active = inhibition mostly above about 38%, no sharp cut-off; inactive = mostly below about 40%;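 also: 0% = agonist challenge alone and 100% = reference antagonist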
# Target sequence (O43613 whole entry, looked up): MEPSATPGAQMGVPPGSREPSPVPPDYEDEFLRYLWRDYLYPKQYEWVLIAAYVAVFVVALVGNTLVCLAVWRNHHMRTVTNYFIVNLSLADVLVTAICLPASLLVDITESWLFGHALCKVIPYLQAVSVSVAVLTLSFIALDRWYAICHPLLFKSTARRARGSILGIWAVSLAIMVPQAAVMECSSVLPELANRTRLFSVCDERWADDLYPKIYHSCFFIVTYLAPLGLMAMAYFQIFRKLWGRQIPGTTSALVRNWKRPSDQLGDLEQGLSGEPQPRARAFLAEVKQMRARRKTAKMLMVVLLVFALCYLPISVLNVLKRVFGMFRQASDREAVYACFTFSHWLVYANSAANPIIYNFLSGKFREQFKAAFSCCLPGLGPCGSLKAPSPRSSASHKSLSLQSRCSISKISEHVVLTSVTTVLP
# OX1R antag-2 = blocks the human orexin 1 receptor. O43613. CHO/OX1R cells, Fluo-8 calcium fluorescence, orexin A. inhibition, % at 5 µM. 330,000 compounds, 0.43% hits. AID 434989;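 active = inhibition above its plate's threshold, mean inhibition of all tested compounds on the plate plus 3 SD, cut at about 37% in these data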;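 also: 0% = orexin A challenge wells and 100% = SB-334867-A antagonist wells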
# TAAR1 nonsel count = counter-screen for TAAR1 antagonists: nonselective antagonists; shares compounds with TAAR1 antagonist; counterscreen cell line, calcium fluorescence, antagonist mode; inhibition, % at 3 µM; 2,400 compounds, 77% hits; in the data active = inhibition above about 22%;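 also: CHO-Ga16 host cells stimulated with ATP at an EC80 level; 0% = agonist EC80 plus vehicle and 100% = vehicle without agonist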
# TAAR1 antag conf = confirmation of human TAAR1 antagonists; shares compounds with TAAR1 antagonist; TAAR1-expressing cells, fluorescence antagonist read-out; inhibition, % at 3 µM; 2,400 compounds, 40% hits; AID 651785; in the data active = inhibition above about 49%;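 also: CHO-Ga16 host cells challenged with agonist PEA near its EC80; 0% = agonist at EC80 plus vehicle and 100% = vehicle with no agonist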
# Ga16 ag counter = nonselective Ga16 agonist in TAAR1 antagonist counter-screen; shares compounds with TAAR1 antagonist; Ga16-expressing cells, calcium fluorescence, agonist counterscreen; activation, % at 3 µM; 2,400 compounds, 18% hits; AID 651953; in the data active = activation above about 12%;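 also: 0% = vehicle wells and 100% = saturating stimulus response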
# TAAR1 ag count = activates human TAAR1 in antagonist counter-screen | shares compounds with TAAR1 antagonist | hTAAR1 cell line, fluorescence activation, agonist mode | activation, % at 3 µM | 2,400 compounds, 2% hits | AID 651955; in the data active = activation above about 37%;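 also: CHO cells stably expressing TAAR1 with calcium dye readout; 0% = DMSO vehicle and 100% = full agonist response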
# An asterisk follows results filed as active; . = no result shown.
SMILES,CHO parental Ca,TAAR1 antagonist,TAAR1 ag,OX1R antag-1,OX1R antag-2,TAAR1 nonsel count,TAAR1 antag conf,Ga16 ag counter,TAAR1 ag count
Cc1ccc(S(=O)(=O)Nc2ccc3c(c2)ncn3C(C)(C)C)cc1,-12.7,20.6,10.2,-0.6,-17.9,.,.,.,.
COc1ccc(Cl)cc1NC(=O)COC(=O)/C=C/c1c(C)nn(C2CCS(=O)(=O)C2)c1Cl (stereo unspecified),43.5*,53.1*,15.7,56.2,32.5,42.5*,41.5,12.9*,12.7
Cc1[nH]nc(-c2ccc(O)cc2O)c1-c1ccc(Cl)cc1,12.7,19.4,6.7,-1.8,12.5,.,.,.,.
COC(=O)N/N=C/c1ccccc1OCc1ccccc1,-5.3,14.2,-1.4,16.9,-15.8,.,.,.,.
C(=N/Nc1nc(-c2ccccc2)cc(-c2ccccc2)n1)/c1cccnc1,-18.0,65.2*,11.2,46.5,-26.3,31.3*,52.5*,3.7,3.0
CCc1ccccc1NC(=O)C1CC(c2ccc(OC)cc2)=NO1 (stereo unspecified),-13.1,102.6*,-1.9,7.4,-27.0,14.5,7.0,4.5,6.2
CC1(C(=O)Nc2ccc(F)cc2F)CCN1C(=O)CCC1CCCC1 (stereo unspecified),.,-33.7,-1.1,.,.,.,.,.,.
Cc1nc(NCCN2CCOCC2)c2oc3ccccc3c2n1,-13.2,-15.8,-1.2,11.0,-18.7,.,.,.,.
CCC1CN(C(=O)N2CCC(C(=O)NCCc3ccc(OC)cc3OC)CC2)c2ccccc2O1 (stereo unspecified),-24.9,56.5*,13.2,12.1,-32.7,35.0*,54.1*,10.2,14.2
CC(=O)c1cccc(N(C(=O)c2ccccn2)C(C(=O)NC2CCCCC2)c2ccccc2)c1 (stereo unspecified),-23.2,12.0,-1.3,21.2,-29.1,.,.,.,.
O=C(NCC1CCCO1)C(c1ccc(F)cc1)N(C(=O)Cn1nnc(-c2ccc(F)cc2)n1)c1cccc(O)c1 (stereo unspecified),-21.8,82.6*,15.7,11.7,-30.2,35.5*,55.1*,10.9,13.4
O=S1(=O)N[C@@H](Cc2ccccc2)COc2cccc(N3CCCC3)c21,.,3.7,8.1,.,.,.,.,.,.
COC(=O)c1ccc(COc2cccc(C)c2C)cc1,-6.9,-12.5,6.0,23.8,-10.1,.,.,.,.
C[C@H]1Cn2cnc(C(=O)Nc3ccc(CNC(=O)OC(C)(C)C)cc3)c2C(=O)N1,.,13.3,5.9,.,.,.,.,.,.
C[C@@H]1CNCCN1c1ccc(N2CCS(=O)(=O)CC2)c(C#N)c1,.,1.9,0.3,.,.,.,.,.,.
O=C(c1ccc(CS(=O)Cc2ccccc2Cl)o1)N1CCN(c2ccccn2)CC1 (stereo unspecified),-27.4,48.7*,17.1,-3.4,-34.2,15.3,31.6,7.6,6.1
C=CCN1C(=O)c2n[nH]c(COC)c2C1c1ccc(F)cc1 (stereo unspecified),.,-16.9,1.6,.,.,.,.,.,.
COc1ccc(NC(=O)c2sc(=O)n(Cc3ccccc3C#N)c2C)cc1OC,.,31.3,6.7,.,.,.,.,.,.
COC(=O)C1=C(C)N(Cc2cccc(C(F)(F)F)c2)C(=NCc2ccc(OC)cc2)NC1c1ccc(F)cc1 (stereo unspecified),.,53.2*,31.3,.,.,41.5*,33.5,14.9*,30.4
O=C(Nn1c(=O)[nH]c2ccccc2c1=O)c1ccco1,-1.2,4.9,1.2,12.3,-9.8,.,.,.,.
O=C(NCC1COc2ccccc2O1)C1CCN(S(=O)(=O)c2ccc(Cl)cc2)CC1 (stereo unspecified),-16.6,51.0*,14.4,2.9,-6.0,24.4*,41.8,11.8*,12.3
O=C1OC(c2ccccc2)(c2cc(Br)ccc2O)c2ccccc21 (stereo unspecified),.,63.4*,8.4,.,.,27.5*,45.8,6.5,21.4
O=C(CCn1c(=S)[nH]c2ccccc2c1=O)NCCSCc1ccccc1,-19.6,12.7,-0.5,34.6,-30.8,.,.,.,.
[2H]c1c([2H])c([2H])c(-c2nc(N3CCCCCC3)sc2C(=O)c2ccccc2)c([2H])c1[2H],-11.3,61.9*,14.7,10.6,0.3,11.4,16.0,0.3,0.6
CCOC(=O)c1c(C)[nH]c(C(=O)COC(=O)CNS(=O)(=O)c2ccc(C)cc2)c1C,-7.7,75.5*,12.0,10.2,-1.3,39.0*,52.2*,10.4,10.6
SMILES,CHO parental Ca,TAAR1 antagonist,TAAR1 ag,OX1R antag-1,OX1R antag-2,TAAR1 nonsel count,TAAR1 antag conf,Ga16 ag counter,TAAR1 ag count
Cc1cccc(NC(=S)N2CCC(NC(=O)c3ccco3)CC2)c1,-3.3,4.0,1.3,18.9,-6.3,.,.,.,.
Cc1ccc(SCC(=O)N2CCN(S(=O)(=O)c3cccs3)CC2)cc1,-22.5,-13.8,2.6,8.9,-26.8,.,.,.,.
CC1(c2nnnn2C2CCCC2)CCC(=O)N1c1ccc2c(c1)OCCO2 (stereo unspecified),.,-17.1,2.1,.,.,.,.,.,.
COC(=O)c1c(-c2ccccc2)oc2c1C(OCCO)CCC2 (stereo unspecified),.,-6.9,6.5,.,.,.,.,.,.
CCN(CC)S(=O)(=O)c1ccc2[nH]cc(C(=O)NCCC3=CCCCC3)c(=O)c2c1,6.7,67.0*,11.4,20.8,17.7,32.2*,32.9,6.1,5.2
COCCNC(=S)N1CCC2CC1c1c(Cl)cccc12 (stereo unspecified),.,4.8,1.2,.,.,.,.,.,.
COc1ccc(CC(N)c2csc(Nc3ncccn3)n2)cc1 (stereo unspecified),.,-0.3,1.9,.,.,.,.,.,.
O=C(C(Sc1ccccc1)c1ccccc1)N1CCN(c2ccccc2F)CC1 (stereo unspecified),-17.2,50.3*,5.8,28.4,-14.7,17.2,35.9,6.9,7.9
CN1CCN(CCCNC(=O)c2ccc(/C=C3\Sc4ccccc4N(Cc4ccccc4F)C3=O)cc2)CC1,.,26.9,15.0,.,.,.,.,.,.
O=C(c1cc(-c2ccncc2)nc2ccc(Cl)cc12)N1CCN(Cc2ccc3c(c2)OCO3)CC1,-15.1,58.5*,19.6,3.8,-15.1,31.8*,53.1*,9.7,10.4
CC(C)N=C1SC(CC(=O)Nc2ccccc2)C(=O)N1C(C)C (stereo unspecified),-7.0,57.4*,16.0,6.7,-39.3,35.4*,46.7,6.6,8.9
COc1ccc(NC(=O)Cc2csc(NC(=O)Nc3ccccc3OC)n2)c(OC)c1,-10.8,69.5*,14.7,4.6,-25.5,16.9,37.9,9.3,9.9
CC(C)(C)c1cc(=O)n2c(C#N)c(C#N)nc2[nH]1,2.6,7.8,3.3,19.0,-4.5,.,.,.,.

# Screens as filed in PubChem.
